Activity, inhibition and MRT inf data for two molecules are collected here from ChEMBL document CHEMBL4732044, “Discovery of a promising agent IQZ23 for the treatment of obesity and related metabolic disorders” (Eur J Med Chem, 2020).

What is called MRT inf is a mean duration of stay, worked out from the concentration-time curve.

Series [1] has as its system 3T3-L1. Put plainly: Lipid lowering activity in mouse 3T3-L1 cells assessed as adipogenic cocktail-induced triglyceride levels at 1 uM after 6 to 9 days by GPO-POD assay relative to control. The class given is functional. The settings on record: time 6-9 day. The procedure, abridged:
(§1)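 3T3-L1 cells were differentiated (cocktail on days 0–3, insulin thereafter) with 1 µM compound present during defined windows (days 0–3, 3–6, 6–9, or 0–3/0–6/0–9). TG was measured at day 9 by GPO-POD after Triton X-100 lysis and sonication. TG was normalized to BCA protein and expressed as % of differentiated control.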

Series [2] relates to Mus musculus. As to the kind of experiment: Antiobesity activity in high fat diet-induced obese C57BL/6J mouse model assessed as decrease in AUC of ITT at 20 mg/kg, ip administered for every other days for 6 weeks by ITT method. The class given is functional, organism-based. In short, it runs like this: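 Male C57BL/6J mice on HFC diet dosed i.p. For GTT, after 3 weeks of treatment: 6 h fast, then i.p. glucose 2 g/kg. For ITT, after 6 weeks: 6 h fast, then i.p. insulin 0.4 U/mouse. Tail-vein glucose measured at 0, 15, 30, 60 and 120 min; AUC calculated.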

Series [3] relates to 3T3-L1. As to the kind of experiment: Activation of AMPK pathway in adipogenic cocktail-induced mouse 3T3-L1 cells assessed as decrease in ATP level at 0.3 to 1 uM after 24 hrs. The class given is cell-based. The conditions noted are these: filed as activator, dose 0.3-1 µM. In short, it runs like this: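 Confluent 3T3-L1 pre-adipocytes exposed to adipogenic cocktail (0.5 mM IBMX, 100 ng/mL dexamethasone, 2 µg/mL insulin) with compound at 0.3 or 1 µM for 24 h. ATP quantified with a commercial luminescent kit and normalized to protein.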

Series [4] concerns 3T3-L1. As to the kind of experiment: Inhibition of mouse 3T3-L1 cells adipocyte differentiation assessed as reduction in adipogenic cocktail-induced ACC protein expression at 0.3 to 1 uM after 6 days by Western blot analysis. The settings on record: dose 0.3-1 µM, time 6.0 day. It is filed as functional, cell-based. The procedure, abridged:
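3T3-L1 preadipocytes were differentiated with cocktail for 3 days, then insulin medium for 3 days, with compound (0.3 or 1 µM) present throughout. Cells were harvested on day 6 and proteins measured by Western blot, with densitometry normalized to actin.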
Background: In western blotting, separated proteins are transferred to a membrane and probed.

Series [5] has as its system Mus musculus. Put plainly: Anti-hyperglycemic activity in high fat diet-induced obese C57BL/6J mouse model assessed as decrease in blood glucose level at 20 mg/kg, ip. The class given is functional, organism-based. The conditions noted are these: time hrs <=24, TDE = time-dependent effect. The procedure, abridged:
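C57BL/6J mice fed HFC diet (60% fat, 1% cholesterol). Single i.p. injection of saline or compound at 20 mg/kg. Blood glucose measured with a glucose monitor at 0, 0.5, 1, 2, 4, 8, 12 and 24 h.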

For series [6], the system named is 3T3-L1. As to the kind of experiment: Activation of AMPK pathway in mouse 3T3-L1 cells assessed as increase in NRF2 mRNA expression at 0.3 to 1 uM after 24 hrs by RT-qPCR analysis. The settings on record: filed as activator, dose 0.3-1 µM. The class given is cell-based. On the technique in general: In qPCR the cycle at which signal appears reflects the starting amount.

Series [7] concerns Mus musculus. Put plainly: Antiobesity activity in high fat diet-induced obese C57BL/6J mouse model assessed as decrease in liver weight at 20 mg/kg, ip administered for every other days for 6 weeks. The class given is functional, organism-based.
Series [8] deals with 3T3-L1. As to the kind of experiment: Lipid lowering activity in mouse 3T3-L1 cells assessed as adipogenic cocktail-induced triglyceride levels at 1 uM up to 9 days by GPO-POD assay relative to control. It is filed as functional, cell-based. The settings on record: time day <=9. In short, it runs like this:
as §1

For series [9], the system named is Mus musculus. As to the kind of experiment: Antiobesity activity in high fat diet-induced obese C57BL/6J mouse model assessed as decrease in fat mass at 20 mg/kg, ip administered for every other days for 6 weeks. It is filed as functional, organism-based.
For series [10], the system named is 3T3-L1. As to the kind of experiment: Activation of AMPK pathway in mouse 3T3-L1 cells assessed as increase in CPT1beta mRNA expression at 0.3 to 1 uM after 24 hrs by RT-qPCR analysis. The class given is cell-based. The settings on record: filed as activator, dose 0.3-1 µM.
Series [11] has as its system 3T3-L1. Put plainly: Activation of AMPK pathway in mouse 3T3-L1 cells assessed as increase in ACSL mRNA expression at 0.3 to 1 uM after 24 hrs by RT-qPCR analysis. The class given is cell-based. The conditions noted are these: filed as activator, dose 0.3-1 µM.
The test system of series [12] is Mus musculus. Put plainly: Antiobesity activity in high fat diet-induced obese C57BL/6J mouse model assessed as decrease in body weight at 20 mg/kg, ip administered for every other days for 6 weeks. It is filed as functional, organism-based. The procedure, abridged: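 Male C57BL/6J mice (7–8 weeks) fed HFC diet (60% fat, 1% cholesterol) for up to 14 weeks. From week 9, given 20 mg/kg i.p. every other day for 6 weeks in saline with 10% ethanol and 10% castor oil, or vehicle. Body weight and food intake recorded daily. At end, mice fasted 6 h, anesthetized, and blood collected into EDTA. Plasma chemistry run on an auto-analyzer; insulin by ultra-sensitive ELISA.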

In series [13] the test system is Mus musculus. As to the kind of experiment: Antiobesity activity in high fat diet-induced obese C57BL/6J mouse model assessed as decrease in lean mass at 20 mg/kg, ip administered for every other days for 6 weeks. It is filed as functional, organism-based.
A short description of series [14]: MRT(0 to infinity) in Sprague-Dawley rat at 2 mg/kg, iv up to 24 hrs by LC-MS/MS analysis. The conditions noted are these: in vivo.
The test system of series [15] is 3T3-L1. Put plainly: Activation of AMPK pathway in adipogenic cocktail-induced mouse 3T3-L1 cells assessed as increase in AMP to ATP ratio at 1 uM after 24 hrs. The settings on record: filed as activator. It is filed as cell-based.
Series [16] relates to 3T3-L1. Put plainly: Activation of AMPK pathway in mouse 3T3-L1 cells assessed as increase in […] mRNA expression at 1 uM after 24 hrs by RT-qPCR analysis. It is filed as cell-based. The settings on record: filed as activator.
In series [17] the test system is 3T3-L1. Put plainly: Lipid lowering activity in mouse 3T3-L1 cells assessed as reduction in adipogenic cocktail-induced triglyceride levels at 5 uM incubated for 6 days by GPO-POD assay relative to control. The class given is functional. Further details: scale not given: the % may be the effect or the level left. The settings on record: time 6 day. The procedure, abridged: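 Confluent 3T3-L1 cells were treated from day 0 in cocktail (IBMX, dexamethasone, insulin) for 3 days, then re-dosed in insulin medium for 3 more days. For dose–response, concentrations were 0–10 µM (0.01, 0.1, 0.3, 1, 3, 10). On day 6, cells were lysed in 0.2% Triton X-100 and TG was measured by GPO-POD and normalized to BCA protein as % of control. EC50 was fitted from the dose–response. N = 4.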

Activity calls are given as the source filed them. The calls are words filed in the database; no cut-off is given here.

Take `COc1ccc2[nH]c(-c3nc(NCCCCN4CCCC4)c4ccccc4n3)c(C=O)c2c1`: the figures for the Activity in series [1] and in [5] were 35.3% and “Tde”, respectively. Besides, the outcome in series [2], in series [3], in series [6], in series [7], in series [8] and in [9] was Active. Also, the result in series [10], in series [11], in [12] and in [13] was Active. Besides, in [4], the inhibition entry was “Active”.

`CN(C)CCCNc1nc(-c2[nH]c3ccccc3c2C=O)nc2ccccc12` yielded an MRT inf in series [14] of 3.56 h. Besides, the outcome in series [15] and in [16] was Active. Besides, in series [17], the Activity is reported as 89.3%.
